# Source: PubChem BioAssay (several laboratories)
# The full list was thinned out, with hits kept by preference.
# Diaph inh CS: counter-screen for diaphorase-based assays: diaphorase inhibitors and chemical oxidizers; inhibition, % at 20 µM; 0.69% of 190,000 active; diaphorase resazurin-to-resorufin fluorescence, NADH, 16 min; bacterial (C. kluyveri) enzyme, not human; AID 1217;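 active = primary screen inhibition at 20 µM above a set limit, cut at about 50% in these data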;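 also: plate controls were DMSO with full reaction for no effect and wells lacking NADH for full effect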
#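 Test system: bacterial diaphorase enzyme (C. kluyveri); Quantity: 0.14 U/mL diaphorase, enzyme working solution; Times: reaction incubation of 16 min at room temperature; Measured by: fluorescence of resorufin formed from resazurin, Ex 544/Em 590 nm; Benchmarks: positive control minus NADH, DMSO neutral control.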
# PfG6PD inh: PfG6PD (Plasmodium falciparum) enzyme inhibition | AID 504690 | PfGluPho enzyme, NADPH resazurin-diaphorase fluorescence | 0.78% of 350,000 active | inhibition, % at 20 µM;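 active = inhibition reaching at least a set limit at 20 µM in the primary screen, cut at about 59% in these data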;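 also: 0% = DMSO wells with substrate and 100% = DMSO wells lacking glucose-6-phosphate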
# Lmaj promast: Leishmania major promastigote growth inhibition; Leishmania major promastigotes, resazurin fluorescence viability; inhibition, % at 10 µM; 9% of 200,000 active; AID 1063;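 also: promastigotes grown with compound for 44 hours at 28 °C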
# Diaph act CS: counter-screen for diaphorase-based assays: diaphorase activators and chemical reducers | 0.005% of 190,000 active | Diaphorase/resazurin coupled assay, resorufin fluorescence, 16 min; active compounds read high; 1 = vehicle wells, 0 = NADH-free wells | activation factor at 20 µM;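 active = diaphorase activity raised at least twofold by the compound at 20 µM; inactive = activation factor below 2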
#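 Assay system: bacterial diaphorase enzyme (C. kluyveri) / Input: enzyme 0.07 U/mL final / Medium: 50 mM HEPES pH 7.4 with 4.542 mM MgCl2, 0.005% Tween 20 / Doses: single compound dose of 20 µM, 1% DMSO final / Incubation: 16 min enzyme reaction, ambient temperature / Signal: fluorescence, excitation 544 nm and emission 590 nm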
# DTT redox prof: compounds producing H2O2 with reducing agent – biochemical, NIH compound library profiling, artefact control for MLSCN library redox annotation, primary screen; DTT-dependent redox cycling H2O2, phenol red/HRP absorbance; 100% = 100 µM peroxide control, 0% = buffer; activation, % at 10 µM; 0.03% of 200,000 active;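 active = activation of at least 50% relative to the plate's high and low controls in the primary single-dose screen; inactive = activation below 50%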;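 also: compound incubated with DTT at 0.8 mM final as the reducing agent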
# G6PDH CS: inhibits Leuconostoc G6PDH, flagging false hits in G6PDH-based assays; Purified L. mesenteroides G6PDH, diaphorase/resazurin coupled fluorescence, 45 min; inhibition, % at 5 µM; 0.12% of 200,000 active
# Active calls of the source: *; nt = no result shown. Rule as the data show it, unless noted: active = inhibition above about 50%; inactive = the rest.
SMILES,Diaph inh CS,PfG6PD inh,Lmaj promast,Diaph act CS,DTT redox prof,G6PDH CS
C(=C\c1ccccc1)/CN1CCN(c2ncnc3c2oc2ccccc23)CC1,33.3,21.3,57.4*,0.7,0.1,3.4
Cc1cccc(C)c1-n1c(C)cc(/C=N/NC(N)=S)c1C,17.6,22.2,96.5*,0.8,1.0,-5.1
Cc1ccc(C(=O)N(Cc2ccc3c(c2)OCO3)Cc2nc3ccccc3c(=O)[nH]2)cc1,15.6,6.4,95.6*,0.8,0.2,5.1
CC(=O)c1cccc(NC(=O)c2oc(C)nc2C)c1,10.6,2.8,71.8*,0.9,0.2,-2.0
CCN(CC)CC(C)(C)NS(=O)(=O)c1ccc(Cl)cc1,8.8,-3.5,70.8*,0.9,-3.5,7.1
N=c1c2c3c(sc2ncn1Cc1ccccc1)CCCC3,9.4,-22.7,91.9*,0.9,nt,-0.3
O=C(COC(=O)c1cc(S(=O)(=O)N2CCCC2)ccc1O)Nc1ccccc1Br,nt,-7.8,nt,nt,nt,nt
Cc1ccc(NS(=O)(=O)c2cc(C(=O)NCCSC3CCCCC3)ccc2C)cc1,26.9,16.3,79.0*,0.7,-0.6,-3.4
CCCCN(CC)S(=O)(=O)c1ccc(C(=O)Nc2nnc(-c3ccccc3Cl)o2)cc1,18.0,nt,99.0*,0.8,0.3,5.7
COc1cccc(/C=C/C(=O)c2cccc([N+](=O)[O-])c2)c1,9.3,4.0,97.5*,0.9,-0.5,14.3
COc1cccc(CN(C)CC(=O)Nc2cccc(S(=O)(=O)N(C)c3ccccc3)c2)c1OC,nt,9.8,nt,nt,nt,nt
CCN1CCN(C(=S)Nc2cccc(Cl)c2)CC1,-2.3,-13.9,3.3,1,-0.2,-0.1
COC(=O)c1ccc2nc(C)cc(Nc3ccc(N(C)C)cc3)c2c1,-7.2,16.4,67.2*,1.1,0.1,1.4
COc1ccc(N(CC(=O)Nc2cccc(OC)c2)S(=O)(=O)c2c(C)nn(C)c2C)cc1,20.4,-16.0,57.4*,0.8,0.2,9.2
Cc1c(C(O)CN2CCN(Cc3ccc4c(c3)OCO4)CC2)c2ccccc2n1C (stereo not drawn),9.6,-2.2,100.1*,0.9,-3.6,1.6
CN(CC(=O)Nc1ccc(OC(F)(F)F)cc1)S(=O)(=O)c1cnc[nH]1,nt,-11.3,nt,nt,nt,nt
O=C(Oc1ccc(Cl)c2cccnc12)c1ccco1,-3.5,1.7,98.8*,1,-0.1,7.8
CN=c1sc2ccccc2n1CC(O)COc1ccccc1 (stereo not drawn),21.7,8.5,28.4,0.8,0.0,-2.5
COCCNC(=O)C(=O)N/N=C/c1cccs1,4.5,-0.3,-6.8,1,-1.0,4.0
COc1cccc(C2C(C(N)=O)=C(C)Nc3nc(-c4cccc(Cl)c4)nn32)c1 (stereo not drawn),8.5,7.9,5.6,0.9,-1.2,3.4
CC(=O)N1CCN(c2ccc(NC(=O)c3ccc([N+](=O)[O-])o3)cc2Cl)CC1,nt,39.0,nt,nt,nt,nt
COc1ccccc1N1CCN(C(=O)c2ccc3c(c2)CCN3S(C)(=O)=O)CC1,nt,-0.2,nt,nt,nt,nt
CCCn1ncc(CN2CCCC(C(=O)c3cccc(OC(C)C)c3)C2)c1C (stereo not drawn),nt,-2.2,nt,nt,nt,nt
CCOc1cc(/C=C/C(=O)c2ccc(C)cc2)ccc1OCC(=O)N(C)C,2.0,4.3,100.0*,1,-0.2,-2.5
CCc1cc(=O)oc2cc(OC(C)C(=O)O)c(Cl)cc12 (stereo not drawn),-7.6,-24.7,-6.2,1.1,-2.2,3.2
Cc1cc(NC(=O)CCC(=O)N(CC(=O)NC2CCCC2)c2ccc(C(C)C)cc2)no1,nt,9.8,nt,nt,nt,nt
CC(C)CCn1c(Sc2nc3ccccc3o2)nc2c1c(=O)[nH]c(=O)n2C,16.6,39.4,95.5*,0.8,-0.2,8.5
O=C(N=Nc1c(O)[nH]c2ccc([N+](=O)[O-])cc12)c1ccccc1Cl,nt,5.0,nt,nt,nt,nt
Cc1ccc(NC(=O)c2ccccc2Br)cc1S(=O)(=O)N(C)C,0.0,0.5,1.4,1,-1.5,9.2
